Test results as given in ChEMBL document CHEMBL5257107 (Bioorg Med Chem Lett, 2023).

Test: Cytotoxicity against human IMR-32 cells assessed as reduction in cell viability measured after 24 hrs by celltiter-glo-based assay
Assay type: toxicity
Method in brief: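 Human IMR32 neuroblastoma cells were exposed to compound for 24 h. Viability was then read by CellTiter-Glo luminescence.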

SMILES	IC50 at 24 h [µM]
O=C(O)CCCN[C@H]1CS(=O)(=O)C[C@@H]1S(=O)(=O)c1ccc(Cl)c(Cl)c1	> 20
O=C(O)CCCCCN[C@H]1CS(=O)(=O)C[C@@H]1S(=O)(=O)c1ccc(Cl)c(Cl)c1	> 20
CC(C)CN[C@H]1CS(=O)(=O)C[C@@H]1C(=O)Nc1ccc(Cl)c(Cl)c1	> 20
